According to article PMC8640676 (Journal of Pesticide Science, 2021):

Experiments:
[1] = molecular target: T1, protoporphyrinogen oxidase (PPO) (Rattus norvegicus, UniProt D3ZVN7); test: PPO-inhibition assay, rat liver mitochondrial fraction; format: biochemical
T1 sequence (D3ZVN7 1-488): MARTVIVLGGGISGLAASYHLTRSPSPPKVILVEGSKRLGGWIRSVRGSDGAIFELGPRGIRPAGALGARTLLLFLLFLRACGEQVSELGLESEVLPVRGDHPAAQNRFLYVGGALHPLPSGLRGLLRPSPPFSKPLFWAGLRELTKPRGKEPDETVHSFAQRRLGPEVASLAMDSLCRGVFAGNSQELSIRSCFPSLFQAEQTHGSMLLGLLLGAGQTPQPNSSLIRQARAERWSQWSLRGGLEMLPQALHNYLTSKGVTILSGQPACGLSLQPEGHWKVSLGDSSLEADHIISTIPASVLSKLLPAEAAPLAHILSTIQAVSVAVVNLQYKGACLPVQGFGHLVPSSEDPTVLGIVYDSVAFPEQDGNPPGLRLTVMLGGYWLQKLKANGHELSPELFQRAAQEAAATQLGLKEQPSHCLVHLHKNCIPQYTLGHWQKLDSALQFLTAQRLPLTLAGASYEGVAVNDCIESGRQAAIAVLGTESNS
In short: (§1)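 Liver mitochondria came from pooled SD rats and humans, or were freshly kit-isolated from Crl:CD1 mice and TOYO beagles. They were used at 0.2 mg protein/mL in 100 mM Tris-HCl pH 7.5 with 0.1% Triton-X, 1 mM EDTA and 40 mM ascorbate, preincubated 10 min at 37°C, then given 0.5 µM protoporphyrinogen IX. PPIX fluorescence (ex 410/em 630 nm) was read for 60 min at 37°C. Heat-killed mitochondria gave the background, and IC50 came from 4-parameter fits over 3 runs.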

[2] = molecular target: T2, protoporphyrinogen oxidase (PPO) (Canis lupus familiaris, UniProt A0A8I3Q7Z3); test: PPO-inhibition assay, dog liver mitochondrial fraction; format: biochemical
T2 sequence (A0A8I3Q7Z3 1-480): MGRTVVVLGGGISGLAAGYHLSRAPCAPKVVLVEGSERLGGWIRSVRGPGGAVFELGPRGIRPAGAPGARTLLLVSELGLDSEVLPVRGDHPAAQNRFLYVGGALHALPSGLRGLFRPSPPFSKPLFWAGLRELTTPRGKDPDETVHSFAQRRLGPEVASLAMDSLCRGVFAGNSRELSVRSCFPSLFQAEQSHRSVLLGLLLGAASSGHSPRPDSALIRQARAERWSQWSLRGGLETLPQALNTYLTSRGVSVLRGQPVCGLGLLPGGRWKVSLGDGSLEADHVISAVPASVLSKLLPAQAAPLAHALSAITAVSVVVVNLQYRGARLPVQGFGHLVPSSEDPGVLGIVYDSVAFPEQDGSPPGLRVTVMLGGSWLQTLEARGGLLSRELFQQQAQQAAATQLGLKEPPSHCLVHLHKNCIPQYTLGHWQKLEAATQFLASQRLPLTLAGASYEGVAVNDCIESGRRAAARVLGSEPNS
In short: as §1

[3] = In vitro metabolism study in liver microsomes; format: in vitro ADME; details: rat liver microsomes
[4] = Toxicokinetics in plasma, dog 90-day study; format: in vivo; details: for Cmax: beagle, dog, plasma, po
[5] = tested on: cryopreserved primary hepatocytes of SD rats; test: Hepatocyte uptake assay; format: in vitro ADME, rat; details: rats vs humans
[6] = molecular target: T3, protoporphyrinogen oxidase (PPO) (Mus musculus, UniProt P51175); test: PPO-inhibition assay, mouse liver mitochondrial fraction; format: biochemical
T3 sequence (P51175 1-477): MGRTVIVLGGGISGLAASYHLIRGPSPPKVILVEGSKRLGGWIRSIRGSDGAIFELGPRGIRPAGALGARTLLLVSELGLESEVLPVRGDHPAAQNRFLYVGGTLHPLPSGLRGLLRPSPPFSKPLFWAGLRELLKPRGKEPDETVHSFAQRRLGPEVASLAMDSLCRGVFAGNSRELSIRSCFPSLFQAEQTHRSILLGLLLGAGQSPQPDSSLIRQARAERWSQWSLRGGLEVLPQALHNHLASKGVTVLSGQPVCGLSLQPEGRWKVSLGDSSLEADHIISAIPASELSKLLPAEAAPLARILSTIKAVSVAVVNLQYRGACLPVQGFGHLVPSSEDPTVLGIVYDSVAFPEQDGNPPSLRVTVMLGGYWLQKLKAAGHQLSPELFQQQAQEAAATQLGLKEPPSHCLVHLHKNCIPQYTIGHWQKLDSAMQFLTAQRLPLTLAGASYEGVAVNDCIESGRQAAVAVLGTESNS
In short: as §1

[7] = molecular target: T4, protoporphyrinogen oxidase (PPO) (Homo sapiens, UniProt P50336); test: PPO-inhibition assay, human liver mitochondrial fraction; format: biochemical
T4 sequence (P50336 1-477): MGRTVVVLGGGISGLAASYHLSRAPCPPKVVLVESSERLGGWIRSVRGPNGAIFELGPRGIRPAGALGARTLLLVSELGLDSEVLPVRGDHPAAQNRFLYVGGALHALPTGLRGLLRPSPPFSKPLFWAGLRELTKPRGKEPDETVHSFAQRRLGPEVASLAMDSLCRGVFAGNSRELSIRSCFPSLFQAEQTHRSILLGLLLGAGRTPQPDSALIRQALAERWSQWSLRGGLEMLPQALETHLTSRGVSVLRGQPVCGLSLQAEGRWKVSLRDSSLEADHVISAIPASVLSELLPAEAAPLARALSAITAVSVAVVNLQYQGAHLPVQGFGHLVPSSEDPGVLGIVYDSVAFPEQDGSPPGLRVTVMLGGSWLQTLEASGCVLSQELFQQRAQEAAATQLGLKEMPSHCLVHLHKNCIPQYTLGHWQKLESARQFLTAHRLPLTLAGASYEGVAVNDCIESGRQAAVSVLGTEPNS
In short: as §1

[8] = In vitro metabolism study in liver microsomes; format: in vitro ADME; details: human liver microsomes
[9] = tested on: cryopreserved primary hepatocytes of humans; test: Hepatocyte uptake assay; format: in vitro ADME; details: human hepatocytes (both genders), 5 µM, 37°C minus 4°C
[10] = Toxicokinetics in plasma, rat 90-day study; format: in vivo; details: for AUC(0-t) / Cmax: rat, plasma, po
[11] = In vitro metabolism study in liver microsomes; format: in vitro ADME; details: mouse liver microsomes
[12] = Toxicokinetics in plasma, mouse 90-day study; format: in vivo; details: for AUC(0-t) / Cmax: mouse, plasma, po
[13] = Incubation of epyrifenacil without microsomal fractions; format: in vitro ADME; details: 30 min of incubation
[14] = 90-day subchronic toxicity study with epyrifenacil in dogs; format: in vivo, dog; details: beagle, dog, in vivo, oral
In short: (§2)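 Beagles, 4 per sex per group, were dosed orally with gelatin capsules at 0, 100, 300 or 1000 mg/kg/day for 90 consecutive days. The study was run to test guidelines under GLP.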

Beagle dogs = test: as above; format: in vivo, dog
In short: as §2

[15] = 90-day subchronic toxicity study with epyrifenacil in mice; format: in vivo; details: Crl:CD1(ICR), mouse, in vivo, oral
In short: (§3)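 Crl:CD1(ICR) mice, 10 per sex per group, had free access to diet containing 0 (basal diet), 5, 25 or 100 ppm for 90 consecutive days. TK satellite groups held 24 mice per sex. The study was run to test guidelines under GLP.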

Crl:CD1(ICR) mice = test: as above; format: in vivo; details: mouse, 90-day study
In short: as §3

[16] = 90-day subchronic toxicity study with epyrifenacil in rats; format: in vivo, rat; details: Crl:CD(SD), rat, in vivo, oral
In short: (§4)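 Crl:CD(SD) rats, 10 per sex per group, had free access to diet containing 0 (basal diet), 50, 300 or 800 ppm for 90 consecutive days. TK satellite groups held 4 rats per sex. The study was run to test guidelines under GLP.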

Crl:CD(SD) rats = test: as above; format: in vivo, rat
In short: as §4

[17] = female, Crl:CD(SD), 19 mg/kg bw/day
[18] = male, Crl:CD(SD), 3 mg/kg bw/day
[19] = female, Crl:CD1(ICR), 4.1 mg/kg bw/day

Compound: Cn1c(C(F)(F)F)cc(=O)n(-c2cc(Oc3cccnc3OCC(=O)O)c(Cl)cc2F)c1=O [S-3100-CA, (3-{2-chloro-4-fluoro-5-[1,2,3,6-tetrahydro-3-methyl-2,6-dioxo-4-(trifluoromethyl)pyrimidin-1-yl]phenoxy}pyridin-2-yloxy)acetic acid]
- IC50 [1]: 1.5 ± 0.36 nM
- IC50 [2]: 11.1 ± 3.12 nM
- S-3100-CA detected as major metabolite, share of the applied radioactivity ([3]; [14C]epyrifenacil 10 µM): no less than 80%
- AUC0–24 of S-3100-CA at NOAEL, fold change vs. corresponding mouse value ([4]; female dogs vs female mice): 23 fold
- Cmax of S-3100-CA at NOAEL, fold change vs. corresponding mouse value ([4]; female dogs vs female mice): 42 fold
- Cmax ([4]; female, 300 mg/kg bw/day): 5650 ng/mL
- Cmax ([4]; female, 300 mg/kg/day): 5650 ng/mL
- Cmax of S-3100-CA at NOAEL, fold change vs. corresponding mouse value ([4]; male dogs vs male mice): 74 fold
- Cmax ([4]; male, 100 mg/kg bw/day): 947 ng/mL
- Cmax ([4]; male, 100 mg/kg/day): 947 ng/mL
- Hepatocyte uptake, times greater in rats than in humans [5]: 2 times
- IC50 [6]: 0.9 ± 0.3 nM
- IC50 [7]: 12.5 ± 2.08 nM
- S-3100-CA detected as major metabolite, share of the applied radioactivity ([8]; [14C]epyrifenacil 10 µM): no less than 80%
- Active uptake rate into hepatocytes [9]: 3.83 µL/10^6 cells/min
- AUC0–24 of S-3100-CA at NOAEL, fold change vs. corresponding mouse value ([10]; female rats vs female mice): 2.2 fold
- Cmax of S-3100-CA at NOAEL, fold change vs. corresponding mouse value ([10]; female rats vs female mice): 2.0 fold
- AUC(0-t) [10, 17]: 5020 ng·h/mL
- Cmax [10, 17]: 266 ng/mL
- AUC(0-t) ([10]; female, Crl:CD(SD), 50 ppm): 879 ng·h/mL
- Cmax ([10]; female, 50 ppm in diet): 46.5 ng/mL
- AUC(0-t) ([10]; female, 300 ppm in diet): 5020 ng·h/mL
- Cmax ([10]; female, 300 ppm in diet): 266 ng/mL
- AUC(0-t) ([10]; female, 800 ppm in diet): 13200 ng·h/mL
- Cmax ([10]; female, 800 ppm in diet): 756 ng/mL
- Cmax of S-3100-CA at NOAEL, fold change vs. corresponding mouse value ([10]; male rats vs male mice): 1.6 fold
- AUC(0-t) [10, 18]: 467 ng·h/mL
- Cmax [10, 18]: 20.7 ng/mL
- AUC(0-t) ([10]; male, Crl:CD(SD), 50 ppm): 467 ng·h/mL
- Cmax ([10]; male, Crl:CD(SD), 50 ppm): 20.7 ng/mL
- AUC(0-t) ([10]; male, 300 ppm in diet): 4010 ng·h/mL
- Cmax ([10]; male, 300 ppm in diet): 248 ng/mL
- S-3100-CA detected as major metabolite, share of the applied radioactivity ([11]; [14C]epyrifenacil 10 µM): no less than 80%
- AUC(0-t) [12, 19]: 2240 ng·h/mL
- Cmax [12, 19]: 135 ng/mL
- AUC(0-t) ([12]; female, 5 ppm in diet): 403 ng·h/mL
- Cmax ([12]; female, 5 ppm in diet): 22.7 ng/mL
- AUC(0-t) ([12]; female, 25 ppm in diet): 2240 ng·h/mL
- Cmax ([12]; female, 25 ppm in diet): 135 ng/mL
- AUC(0-t) ([12]; female, 100 ppm in diet): 14800 ng·h/mL
- Cmax ([12]; female, 100 ppm in diet): 860 ng/mL
- Cmax ([12]; male, Crl:CD1(ICR), 0.7 mg/kg bw/day): 12.8 ng/mL
- Cmax ([12]; male, 5 ppm in diet): 12.8 ng/mL
- AUC(0-t) ([12]; male, 25 ppm in diet): 4580 ng·h/mL
- Cmax ([12]; male, 25 ppm in diet): 64.9 ng/mL
- AUC(0-t) ([12]; male, 100 ppm in diet): 10100 ng·h/mL
- Cmax ([12]; male, 100 ppm in diet): 550 ng/mL

Compound: CCOC(=O)COc1ncccc1Oc1cc(-n2c(=O)cc(C(F)(F)F)n(C)c2=O)c(F)cc1Cl [epyrifenacil, ethyl[(3-{2-chloro-4-fluoro-5-[3-methyl-2,6-dioxo-4-(trifluoromethyl)-3,6-dihydropyrimidin-1(2H)-yl]phenoxy}pyridin-2-yl)oxy]acetate]
- Non-enzymatic degradation [13]: did not present any degradants
- NOAEL at 90 days ([14]; female): 300 mg/kg/day
- NOAEL at 90 days ([14]; male): 100 mg/kg/day
- Major adverse findings (Beagle dogs; dog, 90-day study): Increased glycogen associated with increased ALP, anemia
- NOAEL, fold change vs. corresponding mouse value (Beagle dogs; female dogs vs female mice): 73 fold
- NOAEL, fold change vs. corresponding mouse value (Beagle dogs; male dogs vs male mice): 143 fold
- IC50 [1]: 2.6 ± 0.05 nM
- IC50 [2]: 7.6 ± 0.18 nM
- Time within which epyrifenacil almost disappeared ([3]; 10 µM, NADPH, 37°C): ≤ 5 min
- NOAEL at 90 days ([15]; female): 4.1 mg/kg/day
- NOAEL at 90 days ([15]; male): 0.7 mg/kg/day
- Major adverse findings (Crl:CD1(ICR) mice): Hepatocyte injury caused by porphyrin accumulation, hepatocellular hypertrophy, anemia
- Parent epyrifenacil detected in plasma ([4]; dog plasma, 90-day oral capsule administration): not more than 0.04 µg/mL
- IC50 [6]: 2.2 ± 0.03 nM
- IC50 [7]: 10.2 ± 0.66 nM
- NOAEL at 90 days ([16]; female): 19 mg/kg/day
- NOAEL at 90 days ([16]; male): 3 mg/kg/day
- NOAEL, fold change vs. corresponding mouse value (Crl:CD(SD) rats; female rats vs female mice): 4.6 fold
- NOAEL, fold change vs. corresponding mouse value (Crl:CD(SD) rats; male rats vs male mice): 4.3 fold
- Major adverse findings (Crl:CD(SD) rats; rat, 90-day study): Hepatocyte injury caused by porphyrin accumulation, hepatocellular hypertrophy, anemia
- Time within which epyrifenacil almost disappeared ([8]; 10 µM, NADPH, 37°C): ≤ 5 min
- Parent epyrifenacil detected in plasma ([10]; rats, 90-day dietary administration (data not shown)): no measurable amount
- Time within which epyrifenacil almost disappeared ([11]; 10 µM, NADPH, 37°C): ≤ 5 min
- Parent epyrifenacil detected in plasma ([12]; mice, 90-day dietary administration (data not shown)): no measurable amount
